Assay results reported in ChEMBL document CHEMBL1152601, “Synthesis and biological evaluation of novel phthalazinone derivatives as topically active phosphodiesterase 4 inhibitors” (Bioorg Med Chem, 2009).

Experiments:
[1] = molecular target: 3',5'-cyclic-AMP phosphodiesterase 4D (Homo sapiens, UniProt Q08499); assay: Inhibition of human recombinant PDE4D catalytic domain cloned from human HL60 cells assessed as inhibition of cAMP hydrolysis
Mus musculus = assay: Reduction of dermatitis in topically administered BALB/c mouse assessed as reduction of TNCB-induced ear swelling; type: functional; design: scale not given: the % may be the effect or the level left
In short: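 Eight-week-old male BALB/c mice with TNCB-induced dermatitis on the right pinna. 20 mg of 1% compound in vaseline ointment applied topically; diseased controls got plain vaseline during the last week (n = 4). The untreated left pinna served as normal reference. Pinna thickness measured by digital micrometer 6 h after the last application. Percent reduction of swelling (right minus left) calculated relative to the diseased control.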

Blood = assay: Antiinflammatory activity against Sprague-Dawley rat whole blood assessed as suppression of LPS-induced TNFalpha production by ELISA; type: functional, tissue-based
In short: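 Blood from 10-week-old male Sprague-Dawley rats, drawn from the abdominal vein under ether anesthesia into 1.6 mg/mL EDTA. Compound diluted from 10 mM DMSO stock, preincubated with blood for 30 min at 37 °C in 5% CO2. LPS (100 µg/mL solution, 10 µL to 90 µL) added, then 5 h incubation. PBS added, centrifuged, supernatant TNF-α measured by ELISA. IC50 derived for 50% inhibition.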

[2] = Half life in human liver S9 fraction; type: ADME, subcellular
In short: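 Human liver S9 fraction (1 mg protein/mL) in 100 mM potassium phosphate pH 7.4 with NADPH-generating system, preincubated 5 min at 37 °C. Compound added from methanol to 2 µM final, incubated 0, 2 or 10 min at 37 °C, stopped with acetonitrile. Parent remaining quantified by HPLC, UV 314 nm. Half-life obtained as -0.693/k, k from log-linear regression of percent remaining.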

[3] = Rattus norvegicus, Sprague-Dawley, Blood

Chain of 3',5'-cyclic-AMP phosphodiesterase 4D (Q08499 whole entry, the tested form may be a part): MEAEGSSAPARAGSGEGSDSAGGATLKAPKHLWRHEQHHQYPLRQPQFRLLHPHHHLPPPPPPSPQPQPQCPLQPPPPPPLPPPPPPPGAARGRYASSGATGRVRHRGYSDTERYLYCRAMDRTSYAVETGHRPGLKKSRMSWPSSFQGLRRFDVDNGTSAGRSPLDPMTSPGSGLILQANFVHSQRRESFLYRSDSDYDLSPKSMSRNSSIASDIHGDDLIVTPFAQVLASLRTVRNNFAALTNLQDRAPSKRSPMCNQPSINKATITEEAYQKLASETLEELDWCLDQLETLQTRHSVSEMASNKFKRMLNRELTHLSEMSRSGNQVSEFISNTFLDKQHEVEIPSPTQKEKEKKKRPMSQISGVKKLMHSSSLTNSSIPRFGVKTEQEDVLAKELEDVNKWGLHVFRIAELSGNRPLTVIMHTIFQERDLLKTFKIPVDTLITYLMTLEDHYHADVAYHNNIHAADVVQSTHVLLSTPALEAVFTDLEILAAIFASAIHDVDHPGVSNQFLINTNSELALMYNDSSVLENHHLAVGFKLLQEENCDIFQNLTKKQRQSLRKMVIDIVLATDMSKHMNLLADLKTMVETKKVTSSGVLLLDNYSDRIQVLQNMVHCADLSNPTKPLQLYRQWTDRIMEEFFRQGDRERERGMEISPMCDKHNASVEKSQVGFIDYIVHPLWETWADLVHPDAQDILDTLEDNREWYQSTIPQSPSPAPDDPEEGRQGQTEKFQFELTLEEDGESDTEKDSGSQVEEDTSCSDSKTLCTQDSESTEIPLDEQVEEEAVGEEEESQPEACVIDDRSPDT

Row | Structure (SMILES) | IC50 [1] [nM] | Activity (Mus musculus) [%] | IC50 (Blood; [3]) [nM] | IC50 (Blood) [nM] | half-life [2] [min]
1 | COc1ccc(C2=NN(Cc3ccccc3CN3CCOCC3)C(=O)[C@@H]3CC=CC[C@H]23)cc1OC (relative stereo) | 1.3 | 36.8 | 1 | – | –
2 | COc1ccc(C2=NN(Cc3ccc(CN4CCOCC4)cc3)C(=O)[C@@H]3CC=CC[C@H]23)cc1OC | 8.8 | – | – | 82.2 | –
3 | COc1ccc(C2=NN(Cc3ccc(Cn4ccnc4)cc3)C(=O)[C@@H]3CC=CC[C@H]23)cc1OC (relative stereo) | 0.7 | – | 0.5 | – | –
4 | COc1ccc(C2=NN(Cc3ccc(CN(C)C)cc3)C(=O)[C@@H]3CC=CC[C@H]23)cc1OC (relative stereo) | 9.7 | – | 34.9 | – | –
5 | COc1ccc(C2=NN(Cc3ccc(CN4CCC(=O)CC4)cc3)C(=O)[C@@H]3CC=CC[C@H]23)cc1OC (relative stereo) | 0.9 | 36.8 | 3 | – | –
6 | COc1ccc(C2=NN(Cc3ccc(CN4CCOCC4)cc3)C(=O)[C@@H]3C[C@H]23)cc1OC (relative stereo) | 16.4 | – | 119 | – | –
7 | COc1ccc(C2=NN(CCOCCn3ccnc3)C(=O)[C@@H]3CC=CC[C@H]23)cc1OC (relative stereo) | 5.2 | – | 9.1 | – | –
8 | COc1ccc(C2=NN(C/C=C/Cn3ccnc3)C(=O)[C@@H]3CC=CC[C@H]23)cc1OC (relative stereo) | 0.4 | – | 0.7 | – | –
9 | COc1ccc(C2=NN(Cc3ccc(CN4CCOCC4)cc3)C(=O)[C@@H]3CC=CC[C@H]23)cc1OC.Cl | 0.3 | 38.5 | – | 4.2 | 6
10 | COc1ccc(C2=NN(Cc3ccc(CN4CCOCC4)cc3)C(=O)[C@@H]3CC=CC[C@H]23)cc1OC (racemic) | 0.9 | – | – | 0.9 | –
11 | COc1ccc(C2=NN(Cc3ccc(CN4CCN(C)CC4)cc3)C(=O)[C@@H]3CC=CC[C@H]23)cc1OC (relative stereo) | 2 | – | 14.5 | – | –
12 | COc1ccc(C2=NN(Cc3ccc(CN4CCCCC4)cc3)C(=O)[C@@H]3CC=CC[C@H]23)cc1OC (relative stereo) | 8.2 | – | 57.1 | – | –
13 | COc1ccc(C2=NN(Cc3ccc(CN4CCOCC4)cc3)C(=O)[C@@H]3CC[C@H]23)cc1OC (relative stereo) | 4.3 | – | 44.8 | – | –
14 | COc1ccc(C2=NN(Cc3cccc(CN4CCOCC4)c3)C(=O)[C@@H]3CC=CC[C@H]23)cc1OC (relative stereo) | 1.4 | – | 3 | – | –
15 | COc1ccc(C2=NNC(=O)[C@@H]3CC=CC[C@H]23)cc1OC (racemic) | 85 | – | 207 | – | –
16 | COc1ccc(C2=NN(Cc3ccc(CN4CCC5(CC4)OCCO5)cc3)C(=O)[C@@H]3CC=CC[C@H]23)cc1OC (relative stereo) | 1.3 | – | 0.9 | – | –
17 | COc1ccc(C2=NN(CC(=O)NCCCn3ccnc3)C(=O)[C@@H]3CC=CC[C@H]23)cc1OC (relative stereo) | 14.3 | – | 112 | – | –
18 | COc1ccc(C2=NN(Cc3ccccc3CN3CCOCC3)C(=O)[C@@H]3CCCC[C@H]23)cc1OC (relative stereo) | 1 | – | 4.6 | – | –
19 | COc1ccc(C2=NN(Cc3ccc(CN4CCOCC4)cc3)C(=O)CC2)cc1OC | 45.9 | – | 442 | – | –
